Columns and labels:
Mu-type opioid receptor [1] = molecular target: Mu-type opioid receptor (Cavia porcellus, UniProt P97266); test: Ability to inhibit electrically evoked contractions of isolated muscle preparations of guinea pig ileum (GPI, mu receptor); format: functional, tissue-based
Method in brief: (§1)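 Electrically evoked contractions of isolated guinea pig ileum (GPI) or mouse vas deferens (MVD) preparations. A log dose-response curve for [Leu5]-enkephalin was run as standard on each ileum and vas preparation. IC50 values were normalised to that standard.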

[2] = molecular target: T1, Delta-type opioid receptor (Homo sapiens, UniProt P41143); test: Inhibition of binding of [3H]diprenorphine to cloned human Opioid receptor delta 1 expressed in CHO cell membrane;Range is between (1.7-2.3); format: cell-based
T1 sequence (P41143 whole entry): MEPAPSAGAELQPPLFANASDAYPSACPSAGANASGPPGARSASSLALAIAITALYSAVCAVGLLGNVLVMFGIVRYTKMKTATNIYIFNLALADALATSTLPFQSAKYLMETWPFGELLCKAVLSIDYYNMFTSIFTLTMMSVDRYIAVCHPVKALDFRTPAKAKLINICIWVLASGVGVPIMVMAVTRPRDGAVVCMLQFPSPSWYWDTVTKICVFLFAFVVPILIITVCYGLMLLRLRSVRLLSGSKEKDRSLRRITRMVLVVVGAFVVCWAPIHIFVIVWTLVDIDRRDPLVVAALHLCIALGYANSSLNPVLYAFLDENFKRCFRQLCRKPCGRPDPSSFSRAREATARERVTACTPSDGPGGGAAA

Rattus norvegicus [3] = species on record: Rattus norvegicus; test: Dosage necessary to produce half maximal effect; Range is in between (0.0010-0.0024); format: functional
[4] = molecular target: T2, Delta-type opioid receptor (Mus musculus, UniProt P32300); test: Ability to inhibit electrically evoked contractions of isolated muscle preparations of mouse vas deferens (MVD, delta receptor); format: functional; method in brief: as §1
T2 sequence (P32300 whole entry): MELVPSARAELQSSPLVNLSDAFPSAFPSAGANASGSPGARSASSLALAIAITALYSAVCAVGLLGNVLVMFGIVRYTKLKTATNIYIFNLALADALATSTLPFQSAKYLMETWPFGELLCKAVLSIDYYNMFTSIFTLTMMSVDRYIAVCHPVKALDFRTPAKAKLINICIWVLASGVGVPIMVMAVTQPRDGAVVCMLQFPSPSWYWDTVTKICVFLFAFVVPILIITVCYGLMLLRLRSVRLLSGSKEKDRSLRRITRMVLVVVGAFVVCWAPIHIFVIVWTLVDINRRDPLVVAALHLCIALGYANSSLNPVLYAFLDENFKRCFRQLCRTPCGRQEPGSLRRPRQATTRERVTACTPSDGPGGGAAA

[5] = molecular target: T3, Kappa-type opioid receptor (Homo sapiens, UniProt P41145); test: Inhibition of binding of [3H]diprenorphine to cloned human Opioid receptor kappa 1 expressed in CHO cell membrane;Range is in between (1400-1900); format: cell-based
T3 sequence (P41145 whole entry): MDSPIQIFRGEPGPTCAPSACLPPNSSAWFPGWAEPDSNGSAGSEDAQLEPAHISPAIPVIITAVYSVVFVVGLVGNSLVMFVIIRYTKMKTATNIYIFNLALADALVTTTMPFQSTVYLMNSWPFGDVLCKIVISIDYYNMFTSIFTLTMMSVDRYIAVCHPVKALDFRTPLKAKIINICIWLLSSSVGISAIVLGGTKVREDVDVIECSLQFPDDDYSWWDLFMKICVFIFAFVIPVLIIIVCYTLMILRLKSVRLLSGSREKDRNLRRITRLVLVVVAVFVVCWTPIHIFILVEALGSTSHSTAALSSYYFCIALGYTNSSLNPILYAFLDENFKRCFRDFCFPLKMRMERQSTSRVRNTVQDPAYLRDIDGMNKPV
Method in brief: (§2)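 Membranes from CHO cells expressing cloned human µ, δ or κ receptors in Tris-HCl pH 7.8 buffer with EGTA, MgCl2 and protease inhibitors. 50-100 µg protein with 0.4 nM (final) [3H]-diprenorphine, 60 min, room temperature. Filtered on PEI/BSA-treated GF/B filters, counted by scintillation. Nonspecific binding with 10 µM naloxone. Four-parameter one-site fit; Ki by Cheng-Prusoff.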

Mu-type opioid receptor [6] = molecular target: T4, Mu-type opioid receptor (Homo sapiens, UniProt P35372); test: Inhibition of binding of [3H]diprenorphine to cloned human Opioid receptor mu 1 expressed in CHO cell membrane;Range is in between (1.8-2.2); format: cell-based
T4 sequence (P35372 whole entry): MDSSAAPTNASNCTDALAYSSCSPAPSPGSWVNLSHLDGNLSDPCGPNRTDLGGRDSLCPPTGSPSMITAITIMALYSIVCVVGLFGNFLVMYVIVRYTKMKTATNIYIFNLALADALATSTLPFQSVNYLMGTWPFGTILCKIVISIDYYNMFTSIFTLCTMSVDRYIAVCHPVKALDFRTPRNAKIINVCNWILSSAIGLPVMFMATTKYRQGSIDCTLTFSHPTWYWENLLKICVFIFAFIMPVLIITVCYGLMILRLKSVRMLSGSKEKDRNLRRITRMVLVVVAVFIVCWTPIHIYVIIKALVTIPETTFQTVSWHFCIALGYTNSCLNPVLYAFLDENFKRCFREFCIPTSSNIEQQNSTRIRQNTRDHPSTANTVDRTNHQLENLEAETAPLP

[7] = molecular target: T1, Delta-type opioid receptor; test: Inhibition of binding of [3H]diprenorphine to cloned human Opioid receptor delta 1 expressed in CHO cell membrane;Range is between (0.35-2.5); format: cell-based; method in brief: as §2
[8] = molecular target: T2, Delta-type opioid receptor; test: Ability to inhibit electrically evoked contractions of isolated muscle preparations of mouse vas deference (MVD, delta receptor); format: functional; method in brief: as §1
[9] = molecular target: T3, Kappa-type opioid receptor; test: Inhibition of binding of [3H]diprenorphine to cloned human Opioid receptor kappa 1 expressed in CHO cell membrane; format: cell-based
Rattus norvegicus [10] = species on record: Rattus norvegicus; test: Dosage necessary to produce half maximal effect; Range is in between (0.017-0.41); format: functional
Mu-type opioid receptor [11] = molecular target: T4, Mu-type opioid receptor; test: Inhibition of binding of [3H]diprenorphine to cloned human Opioid receptor mu 1 expressed in CHO cell membrane;Range is in between (580-680); format: cell-based; method in brief: as §2
Rattus norvegicus [12] = species on record: Rattus norvegicus; test: Dosage necessary to produce half maximal effect; Range is in between (98-163); format: functional
Mu-type opioid receptor [13] = molecular target: T4, Mu-type opioid receptor; test: Inhibition of binding of [3H]diprenorphine to cloned human Opioid receptor mu 1 expressed in CHO cell membrane;Range is in between (110-150); format: cell-based; method in brief: as §2
Rattus norvegicus [14] = species on record: Rattus norvegicus; test: Dosage necessary to produce half maximal effect; Range is in between (0.04-0.33); format: functional
[15] = molecular target: T1, Delta-type opioid receptor; test: Inhibition of binding of [3H]diprenorphine to cloned human Opioid receptor delta 1 expressed in CHO cell membrane;Range is between (0.66-0.95); format: cell-based; method in brief: as §2
[16] = molecular target: T3, Kappa-type opioid receptor; test: Inhibition of binding of [3H]diprenorphine to cloned human Opioid receptor kappa 1 expressed in CHO cell membrane; range is in between (4700-8500); format: cell-based; method in brief: as §2
Rattus norvegicus [17] = species on record: Rattus norvegicus; test: Dosage necessary to produce half maximal effect; Range is in between (0.0010-0.0034); format: functional
Mu-type opioid receptor [18] = molecular target: T4, Mu-type opioid receptor; test: Inhibition of binding of [3H]diprenorphine to cloned human Opioid receptor mu 1 expressed in CHO cell membrane;Range is in between (1.3-3.7); format: cell-based
[19] = molecular target: T1, Delta-type opioid receptor; test: Inhibition of binding of [3H]diprenorphine to cloned human Opioid receptor delta 1 expressed in CHO cell membrane;Range is in between (0.62-0.65); format: cell-based
Rattus norvegicus [20] = species on record: Rattus norvegicus; test: Dosage necessary to produce half maximal effect; Range is in between (10-24); format: functional

Mu-type opioid receptor (Cavia porcellus, UniProt P97266), sequence (P97266 whole entry): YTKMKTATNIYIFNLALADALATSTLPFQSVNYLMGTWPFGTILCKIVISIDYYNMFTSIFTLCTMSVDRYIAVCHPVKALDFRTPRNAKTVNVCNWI

N[C@@H](Cc1ccc(O)cc1)C(=O)N[C@@H]1CSC[C@H](C(=O)O)NC(=O)[C@H](Cc2ccccc2)NC(=O)CNC1=O
IC50 (Mu-type opioid receptor [1]): 0.56 nM | Ki [2]: 2 nM | ED50 (Rattus norvegicus [3]): 0.0015 nM | IC50 [4]: 1.58 nM | Ki [5]: 1600 nM | Ki (Mu-type opioid receptor [6]): 2 nM

CC1(C)SC[C@H](C(=O)O)NC(=O)[C@H](Cc2ccccc2)NC(=O)CNC(=O)[C@@H]1NC(=O)[C@@H](N)Cc1ccc(O)cc1
Ki [7]: 0.93 nM | IC50 (Mu-type opioid receptor [1]): 730 nM | IC50 [8]: 2.33 nM | Ki [9]: > 10000 nM | ED50 (Rattus norvegicus [10]): 0.26 nM | Ki (Mu-type opioid receptor [11]): 630 nM

CC1(C)SSC(C)(C)[C@@H](NC(=O)[C@@H](N)Cc2ccc(O)cc2)C(=O)NCC(=O)N[C@@H](Cc2ccccc2)C(=O)N[C@H]1C(=O)O
ED50 (Rattus norvegicus [12]): 130 nM

CC1(C)SC[C@@H](C(=O)O)NC(=O)[C@H](Cc2ccccc2)NC(=O)CNC(=O)[C@@H]1NC(=O)[C@@H](N)Cc1ccc(O)cc1
IC50 (Mu-type opioid receptor [1]): 82 nM | Ki (Mu-type opioid receptor [13]): 130 nM | IC50 [8]: 0.26 nM | ED50 (Rattus norvegicus [14]): 0.12 nM | Ki [9]: > 1000 nM | Ki [15]: 0.79 nM

N[C@@H](Cc1ccc(O)cc1)C(=O)N[C@@H]1CSC[C@@H](C(=O)O)NC(=O)[C@H](Cc2ccccc2)NC(=O)CNC1=O
IC50 (Mu-type opioid receptor [1]): 1.06 nM | Ki [16]: 6400 nM | ED50 (Rattus norvegicus [17]): 0.0018 nM | Ki (Mu-type opioid receptor [18]): 2.3 nM | IC50 [4]: 0.35 nM | Ki [19]: 0.63 nM

CN1CC[C@]23c4c5ccc(O)c4O[C@H]2[C@@H](O)C=C[C@H]3[C@H]1C5 [MORPHINE]
ED50 (Rattus norvegicus [20]): 15 nM

Reference: ChEMBL document CHEMBL1135552, “Synthesis and biological activities of cyclic lanthionine enkephalin analogues: delta-opioid receptor selective ligands” (J Med Chem, 2002)
